Data set [1] can be described thus: folding enthalpy; higher = less favourable; fluorescence melt of hairpins on a sequencing array, two-state fit. The following applies: sodium 0.088 M. In outline:
(§1)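 Melting temperature and folding enthalpy were obtained by bootstrapped two-state fitting. Fits used Cy3 fluorescence of library hairpins with annealed Cy3 and quencher oligos on a sequenced MiSeq flow cell, imaged in 50 mM Na-HEPES pH 8.0, 25 mM NaCl in 2.5 °C steps up to 60 °C and normalised to pre-quench Cy3 and control constructs. Four replicates were combined by inverse-variance weighting, and fitted temperatures were raised by 9.35 °C to match UV melts.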

The nature of data set [2]: melting temperature; fluorescence melt of hairpins on a sequencing array, two-state fit, raised by 9.35 °C to match UV melts. The note with it: sodium 0.088 M. The procedure, abridged:
as §1

Turning to GCGAGTGGAAACATTCGC ((((.((....)).)))), in data set [1], the folding enthalpy is -35 kcal/mol. Further, in data set [2], the Tm was 53.2 °C.
For GAGTAGGGAAACCTACCC (.(((((....))))).), in data set [1], the folding enthalpy is -15.4 kcal/mol. Besides, the Tm in data set [2] was 35.1 °C.
As to GCCCCGCGAAAGCTGTGC ((.(.((....)).).)), the folding enthalpy in data set [1] is -12.1 kcal/mol. In data set [2], the Tm worked out at 30.4 °C.
For GATCTAACTTTAGATC ((((((....)))))), the folding enthalpy in data set [1] was -29.9 kcal/mol. Moreover, the Tm in data set [2] was found to be 43.2 °C.
GCGTCGGGAAACTGACGC (((((.(....).))))): the folding enthalpy in data set [1] is -49.8 kcal/mol. The Tm in data set [2] turned out to be 65.3 °C.
Regarding GCTAGTGGAAACACTAGC (((((((....))))))), in data set [1], the folding enthalpy is -47.7 kcal/mol. The Tm in data set [2] came out at 61.9 °C.
Regarding GACTTCGGAAACGAAGCC (.(((((....))))).), in data set [1], the folding enthalpy is -15 kcal/mol. For the same sequence, the Tm in data set [2] amounted to 45.6 °C.
In the case of GGAAGCGAAAGCTGATCC ((((((....)))..))), in data set [1], the folding enthalpy was -12.4 kcal/mol. In addition, the Tm in data set [2] turned out to be 36.9 °C.
As to GCTACGGGAAACCACAGC (((..((....))..))), the folding enthalpy in data set [1] was -21.4 kcal/mol. Moreover, the Tm in data set [2] stood at 36 °C.
The corresponding values for GGATAACGAAAGTTGTCC (((.(((....))).))) are -47.7 kcal/mol and 52.7 °C.
In the case of GTAAAACGAAAGTTATAC (((.(((....))).))), the folding enthalpy in data set [1] was -14.8 kcal/mol. Besides, the Tm in data set [2] was determined as 31.6 °C.
Take GCTCGACCGAAAGGTAGC (((..(((....)))))): the folding enthalpy in data set [1] was -13.8 kcal/mol. Further, the Tm in data set [2] turned out to be 39 °C.
Take GTGAGTCGAAAGACGCAC (((.(((....))).))): in data set [1], the folding enthalpy was -34.4 kcal/mol. For the same sequence, the Tm in data set [2] was found to be 60 °C.
For the sequence GGCTTGCCGAAAGGCGCC (((..(((....)))))), in data set [1], the folding enthalpy was -14 kcal/mol. Further, in data set [2], the Tm came out at 55.8 °C.
As to CGATGCGGAAACGCTCG (((.(((....)))))), in data set [1], the folding enthalpy was -28.4 kcal/mol. Also, the Tm in data set [2] is 50 °C.
With GCCCCCGAAAGGGTCGGC ((((((....)))..))), the folding enthalpy in data set [1] was -17.1 kcal/mol. In addition, the Tm in data set [2] turned out to be 50.4 °C.
For GAGGCCGAAAGGCTGCTC ((((((....)))..))), the folding enthalpy in data set [1] was -12.1 kcal/mol. In addition, the Tm in data set [2] turned out to be 45.9 °C.
Take GCGCAGCGAAAGCTCAGC ((..(((....)))..)): the folding enthalpy in data set [1] is -7.58 kcal/mol. In addition, the Tm in data set [2] came out at 41 °C.
Regarding GCCCAGCGAAAGCATGGC (((..((....))..))), the folding enthalpy in data set [1] is -16 kcal/mol. For the same sequence, in data set [2], the Tm amounted to 56 °C.
For the sequence GCTTGGCGAAAGCTCAGC (((..((....))..))), in data set [1], the folding enthalpy was -15.2 kcal/mol. The Tm in data set [2] worked out at 41.1 °C.
With GTTTCCGAAAGGACAAC ((((((....))).))), the folding enthalpy in data set [1] is -16.6 kcal/mol. Also, the Tm in data set [2] is 39.6 °C.
GACCCACGAAAGTGCGTC (((.(((....))).))): in data set [1], the folding enthalpy was -26.1 kcal/mol. Further, in data set [2], the Tm was 46.7 °C.
GCTTGGCGAAAGCGATGC ((.(.((....)).).)): the folding enthalpy in data set [1] was -14.3 kcal/mol. For the same sequence, the Tm in data set [2] worked out at 45 °C.
In the case of GAGAGCCGAAAGGCGCTC (((.(((....))).))), the folding enthalpy in data set [1] was -22.9 kcal/mol. Further, the Tm in data set [2] is 67.8 °C.
The corresponding values for GATCAACACATTGATC ((((((....)))))) are -36.9 kcal/mol and 44.9 °C.
For the sequence GCGGAGCGAAAGCGTCGC (((..((....))..))), the folding enthalpy in data set [1] was -26.6 kcal/mol. For the same sequence, the Tm in data set [2] was 67 °C.
Turning to GATCATTGAAATGATC ((((((....)))))), in data set [1], the folding enthalpy is -36.8 kcal/mol. Besides, the Tm in data set [2] was found to be 46 °C.
The like results for GAGTTCGGAAACGAACTC (((((((....))))))) were, in that order, -39.4 kcal/mol and 67.3 °C.
For the sequence GACGCCACGAAAGTGGTC (((..(((....)))))), the folding enthalpy in data set [1] is -8.49 kcal/mol. Also, the Tm in data set [2] is 32.1 °C.
As for GCGAGACGAAAGTCACGC (((.(((....))).))), the folding enthalpy in data set [1] is -31.5 kcal/mol. For the same sequence, the Tm in data set [2] amounted to 68.5 °C.
The corresponding values for GACCGTGCGAAAGCAGTC (((..(((....)))))) are -11.4 kcal/mol and 29.6 °C.
With GTGGTCGAAAGACGACAC ((((((....)))..))), in data set [1], the folding enthalpy was -15.4 kcal/mol. Further, the Tm in data set [2] worked out at 47.2 °C.
As to GGAGTCGAAAGACCCTCC ((((((....)))..))), the folding enthalpy in data set [1] was -16.7 kcal/mol. The Tm in data set [2] stood at 48 °C.
For the sequence GATCAGTTGCCTGATC ((((((....)))))), the folding enthalpy in data set [1] is -41.1 kcal/mol. In data set [2], the Tm is 51.4 °C.
As to GTCGGACGAAAGTCAGAC (((.(((....))).))), in data set [1], the folding enthalpy is -39.9 kcal/mol. Besides, in data set [2], the Tm turned out to be 59.3 °C.
Take GGTATTCGAAAGAAAACC (((.(((....))).))): the folding enthalpy in data set [1] was -32.8 kcal/mol. Also, the Tm in data set [2] was 39.3 °C.
As for GTCCGCGGAAACGCGAAC ((.((((....)))).)), the folding enthalpy in data set [1] is -16.5 kcal/mol. Further, in data set [2], the Tm turned out to be 50.9 °C.
